Reference: ChEMBL document CHEMBL3739256, “Design, Synthesis, and Biological Evaluation of 1,2-Dihydroisoquinolines as HIV-1 Integrase Inhibitors” (ACS Med Chem Lett, 2015)

Assays:
[1] = tested on: Human immunodeficiency virus 1; experiment: Antiviral activity against HIV-1 infected in human TZM-bl cells assessed as inhibition of viral replication for 48 hrs by bright-Glo luciferase assay; type: functional, organism-based; conditions: Human immunodeficiency virus 1, TZM-bl
Outline: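 Antiviral screen in TZM-bl cells, a HeLa clone engineered to express CD4 and CCR5 receptors. Activity is reported as EC50 in μM.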

[2] = Cytotoxicity against human TZM-bl cells after 48 hrs by Cell-titerGlo assay; type: cell-based
[3] = tested on: Human immunodeficiency virus 1; experiment: Antiviral activity against HIV-1 NL4-3 infected in human jurkat cells assessed as decrease in p24 level at 10 uM after 48 hrs by western blot analysis; type: functional; conditions: Human immunodeficiency virus 1, NL4-3, Jurkat
Outline: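 Jurkat cells were treated with compound at 10 μM or left untreated, then infected at MOI 1 with VSV-G-pseudotyped pNL4-3 (WT HIV-1). Supernatants were pelleted, solubilized in lysis buffer and probed on Western blot with a p24 antibody. Band intensity was quantified by densitometry as percent p24 relative to the untreated infected control, with significance at p < 0.05.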

[4] = Cytotoxicity against human Jurkat cells after 48 to 72 hrs by MTT assay; type: cell-based
[5] = target: Human immunodeficiency virus type 1 integrase (Human immunodeficiency virus 1, UniProt Q7ZJM1); experiment: Inhibition of HIV-1 integrase strand transfer activity preincubated for 30 mins followed by addition of FITC-labelled dsDNA for 1 hr by microplate reader analysis
Human immunodeficiency virus type 1 integrase (Human immunodeficiency virus 1, UniProt Q7ZJM1), sequence (Q7ZJM1 whole entry): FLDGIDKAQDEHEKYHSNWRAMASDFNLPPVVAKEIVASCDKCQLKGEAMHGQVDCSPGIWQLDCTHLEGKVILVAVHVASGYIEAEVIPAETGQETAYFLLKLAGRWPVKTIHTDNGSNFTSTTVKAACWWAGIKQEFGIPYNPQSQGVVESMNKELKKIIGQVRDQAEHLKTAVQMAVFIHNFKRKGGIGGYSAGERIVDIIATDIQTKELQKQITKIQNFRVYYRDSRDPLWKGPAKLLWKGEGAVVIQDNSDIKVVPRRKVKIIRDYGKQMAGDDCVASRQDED

[6] = target: Human immunodeficiency virus type 1 integrase (Human immunodeficiency virus 1, UniProt Q7ZJM1, G140S); experiment: Inhibition of HIV-1 integrase G140S mutant strand transfer activity preincubated for 30 mins followed by addition of FITC-labelled dsDNA for 1 hr by microplate reader analysis
Human immunodeficiency virus type 1 integrase (Human immunodeficiency virus 1, UniProt Q7ZJM1, G140S), sequence (Q7ZJM1 entry or part of it G140S): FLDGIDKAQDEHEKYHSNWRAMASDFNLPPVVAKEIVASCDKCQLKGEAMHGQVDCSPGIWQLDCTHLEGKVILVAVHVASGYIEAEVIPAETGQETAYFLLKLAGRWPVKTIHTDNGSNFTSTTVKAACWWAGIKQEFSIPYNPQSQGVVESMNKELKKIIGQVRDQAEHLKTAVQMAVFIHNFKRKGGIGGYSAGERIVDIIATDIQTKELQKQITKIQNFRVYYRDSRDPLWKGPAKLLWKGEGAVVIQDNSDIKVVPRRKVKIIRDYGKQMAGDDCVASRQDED

[7] = Therapeutic index, ratio of CC50 for human TZM-bl cells to EC50 for HIV-1 infected in TZM-bl cells; type: cell-based; conditions: read-out: Ratio CC50/EC50
Outline: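 Index calculated as CC50/EC50, both measured in TZM-bl cells; CC50 is cell-based cytotoxicity at 48 h.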

## Cc1nnc(C(=O)NC(C)(C)c2nc(C(=O)NCc3ccc(F)cc3)c(O)c(=O)n2C)o1
[1]
  EC50: 0.15 µM
[2]
  CC50 at 48 h: > 200 µM
[3]
  inhibition at 10 µM: 92%
[4]
  CC50: > 120 µM

## COc1ccc(C2=Cc3ccc(F)cc3C(C[N+](=O)[O-])N2c2ccc(Cl)cc2)cc1 (stereo not drawn)
[5]
  IC50: 0.7 µM
[6]
  IC50: 0.8 µM
[1]
  EC50: 0.03 µM
[2]
  CC50 at 48 h: 32.2 µM
[7]
  selectivity ratio: 1070
[3]
  inhibition at 10 µM: 91%
[4]
  CC50: 20.3 µM

## COc1ccc(C2=Cc3ccc(F)cc3C(CC(=O)CO)N2c2ccc(Cl)cc2)cc1 (stereo not drawn)
[5]
  IC50: 17.9 µM
[6]
  IC50: 14.9 µM
[1]
  EC50: 26.4 µM
[2]
  CC50 at 48 h: 8.5 µM
[7]
  selectivity ratio: 0.3

## Cc1ccc(C2=Cc3ccccc3C(C[N+](=O)[O-])N2c2ccc(F)cc2)cc1 (stereo not drawn)
[1]
  EC50: 16.5 µM
[2]
  CC50 at 48 h: 21.5 µM
[7]
  selectivity ratio: 1.3
[4]
  CC50: 51.2 µM

## COc1ccc(C2=Cc3ccc([N+](=O)[O-])cc3C(CC(C)=O)N2c2ccc(O)cc2)cc1 (stereo not drawn)
[5]
  IC50: 6.6 µM
[6]
  IC50: 7.6 µM
[1]
  EC50: 31.4 µM
[2]
  CC50 at 48 h: 23.5 µM
[7]
  selectivity ratio: 0.7

## COc1ccc(C2=Cc3ccc(F)cc3C(CC(=O)CO)N2c2ccc([N+](=O)[O-])cc2)cc1 (stereo not drawn)
[5]
  IC50: 0.82 µM
[6]
  IC50: 46.4 µM
[1]
  EC50: 10.4 µM
[2]
  CC50 at 48 h: 46.4 µM
[7]
  selectivity ratio: 4.4
[3]
  inhibition at 10 µM: 70.9%
[4]
  CC50: 57.1 µM

## COc1ccc(C2=Cc3ccc(F)cc3C(CC(=O)CO)N2c2ccc(C#N)cc2)cc1 (stereo not drawn)
[5]
  IC50: 7.6 µM
[6]
  IC50: 7 µM
[1]
  EC50: 29.1 µM
[2]
  CC50 at 48 h: 39.7 µM
[7]
  selectivity ratio: 1.3

## O=[N+]([O-])CC1c2cc([N+](=O)[O-])ccc2C=C(c2ccccc2)N1c1ccc(Cl)cc1 (stereo not drawn)
[5]
  IC50: 3.1 µM
[6]
  IC50: 3 µM
[1]
  EC50: 1.15 µM
[2]
  CC50 at 48 h: 26 µM
[7]
  selectivity ratio: 22.6
[4]
  CC50: 24.9 µM

## COc1ccc(C2=Cc3ccc(F)cc3C(CC(C)=O)N2c2ccc(C#N)cc2)cc1 (stereo not drawn)
[6]
  IC50: 20 µM

## O=[N+]([O-])CC1c2ccccc2C=C(c2ccccc2)N1c1ccccc1 (stereo not drawn)
[1]
  EC50: 15.6 µM
[2]
  CC50 at 48 h: 10.3 µM
[7]
  selectivity ratio: 0.6
[4]
  CC50: 42.3 µM

## COc1ccc(C2=Cc3ccc([N+](=O)[O-])cc3C(CC(C)=O)N2c2ccc(C#N)cc2)cc1 (stereo not drawn)
[5]
  IC50: 2.9 µM
[6]
  IC50: 2.8 µM
[1]
  EC50: 22.5 µM
[2]
  CC50 at 48 h: 15.4 µM
[7]
  selectivity ratio: 0.6

## COc1ccc(C2=Cc3ccc(F)cc3C(CC(=O)C(C)O)N2c2ccc(C#N)cc2)cc1 (stereo not drawn)
[5]
  IC50: 22.2 µM
[6]
  IC50: 22 µM
[1]
  EC50: 18.7 µM
[2]
  CC50 at 48 h: 24.1 µM
[7]
  selectivity ratio: 1.2

## COc1ccc(C2=Cc3ccc([N+](=O)[O-])cc3C(CC(C)=O)N2c2ccc(C)cc2)cc1 (stereo not drawn)
[5]
  IC50: 0.6 µM
[6]
  IC50: 0.65 µM
[1]
  EC50: 26.3 µM
[2]
  CC50 at 48 h: 10.6 µM
[7]
  selectivity ratio: 0.4
[4]
  CC50: 33.1 µM

## COc1ccc(C2=Cc3ccc(F)cc3C(CC(C)=O)N2c2ccc([N+](=O)[O-])cc2)cc1 (stereo not drawn)
[2]
  CC50 at 48 h: 11.2 µM

## COc1ccc(C2=Cc3ccc(F)cc3C(CC(=O)CO)N2c2ccc(O)cc2)cc1 (stereo not drawn)
[5]
  IC50: 22.1 µM
[6]
  IC50: 20.1 µM
[1]
  EC50: 24.4 µM
[2]
  CC50 at 48 h: 47.7 µM
[7]
  selectivity ratio: 1.9

## COc1ccc(C2=Cc3ccc(F)cc3C(CC(C)=O)N2c2ccc(O)cc2)cc1 (stereo not drawn)
[5]
  IC50: 12 µM
[6]
  IC50: 14 µM
[1]
  EC50: 21.4 µM
[2]
  CC50 at 48 h: 60.5 µM
[7]
  selectivity ratio: 2.8

## COc1ccc(C2=Cc3ccc([N+](=O)[O-])cc3C(CC(C)=O)N2c2ccc(F)cc2)cc1 (stereo not drawn)
[5]
  IC50: 0.46 µM
[6]
  IC50: 0.64 µM
[1]
  EC50: 36.3 µM
[2]
  CC50 at 48 h: 7.7 µM
[7]
  selectivity ratio: 0.2
[4]
  CC50: 16.4 µM

## COc1ccc(C2=Cc3ccc(F)cc3C(CC(=O)C(C)O)N2c2ccc(C)cc2)cc1 (stereo not drawn)
[5]
  IC50: 10.6 µM
[6]
  IC50: 12.7 µM
[2]
  CC50 at 48 h: 12.7 µM

## COc1ccc(C2=Cc3ccc(F)cc3C(CC(=O)C(C)O)N2c2ccc(O)cc2)cc1 (stereo not drawn)
[5]
  IC50: 25.2 µM
[6]
  IC50: 25 µM
[1]
  EC50: 19.7 µM
[2]
  CC50 at 48 h: 50.9 µM
[7]
  selectivity ratio: 2.5

## COc1ccc(C2=Cc3ccc(OC)cc3C(C[N+](=O)[O-])N2c2ccccc2)cc1 (stereo not drawn)
[1]
  EC50: 10.5 µM
[2]
  CC50 at 48 h: 29.4 µM
[7]
  selectivity ratio: 2.8
[4]
  CC50: 22.1 µM

## COc1ccc(C2=Cc3ccc(F)cc3C(CC(=O)CO)N2c2ccc(C)cc2)cc1 (stereo not drawn)
[5]
  IC50: 15.1 µM
[6]
  IC50: 14.1 µM
[1]
  EC50: 28.4 µM
[2]
  CC50 at 48 h: 23.7 µM
[7]
  selectivity ratio: 0.8

## COc1ccc(C2=Cc3ccc(F)cc3C(CC(=O)C(C)O)N2c2ccc(F)cc2)cc1 (stereo not drawn)
[5]
  IC50: 7.9 µM
[6]
  IC50: 8 µM
[1]
  EC50: 11.7 µM
[2]
  CC50 at 48 h: 14 µM
[7]
  selectivity ratio: 1.1
[4]
  CC50: 1.81 µM

## COc1ccc(C2=Cc3ccc(F)cc3C(CC(=O)C(C)O)N2c2ccc(Cl)cc2)cc1 (stereo not drawn)
[5]
  IC50: 11.8 µM
[6]
  IC50: 10.8 µM
[2]
  CC50 at 48 h: 9.9 µM

## COc1ccc(C2=Cc3ccc(F)cc3C(CC(=O)C(C)O)N2c2ccc([N+](=O)[O-])cc2)cc1 (stereo not drawn)
[5]
  IC50: 5.2 µM
[6]
  IC50: 5.5 µM
[1]
  EC50: 12.7 µM
[2]
  CC50 at 48 h: 10.1 µM
[7]
  selectivity ratio: 0.7
[4]
  CC50: 6.1 µM
